Jurkat viability = cytotoxicity toward Jurkat T cells, primary screen, cytotoxicity control, cell-based, Jurkat E6.1, 60K MLSMR library. Jurkat E6.1 viability, ATP luminescence, 48 h. inhibition, % at 4 µM. 1.2% of 56,000 active. AID 463, 2006;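 active = inhibition above the mean inhibition of all tested compounds plus 3 SD, cut at about 28% in these data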
H69AR growth 86K = proliferation blockers of H69AR lung cancer cells, primary screen, cell-based, human, 86K library | H69AR lung tumor viability, ATP luminescence, 72 h; active compounds read low | viability, % at 10 µM | 6% of 85,000 active;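 active = viability at or below 40%; inactive = viability above 40%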;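 also: multidrug resistant small cell line overexpressing MRP-1 efflux transporter; 100% = mean luminescence of untreated control wells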
PTK2B oligo ant = antagonists of Pyk2 self-association, primary screen, Q293 cells, FERM NanoBiT luminescence, HTS; z-score (the deposit names both 25 µM and 10 µM); 0.83% of 99,000 active; AID 1347419, 2020; active compounds read low; Protein-tyrosine kinase 2-beta (Homo sapiens), Q14289;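 active = Z-score of -3 or lower, scaled per plate to the spread of control and sample wells; inactive = z-score above -3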;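 also: negative z-score means lost luminescence so less FERM oligomerization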
Target sequence (Q14289 whole entry, looked up): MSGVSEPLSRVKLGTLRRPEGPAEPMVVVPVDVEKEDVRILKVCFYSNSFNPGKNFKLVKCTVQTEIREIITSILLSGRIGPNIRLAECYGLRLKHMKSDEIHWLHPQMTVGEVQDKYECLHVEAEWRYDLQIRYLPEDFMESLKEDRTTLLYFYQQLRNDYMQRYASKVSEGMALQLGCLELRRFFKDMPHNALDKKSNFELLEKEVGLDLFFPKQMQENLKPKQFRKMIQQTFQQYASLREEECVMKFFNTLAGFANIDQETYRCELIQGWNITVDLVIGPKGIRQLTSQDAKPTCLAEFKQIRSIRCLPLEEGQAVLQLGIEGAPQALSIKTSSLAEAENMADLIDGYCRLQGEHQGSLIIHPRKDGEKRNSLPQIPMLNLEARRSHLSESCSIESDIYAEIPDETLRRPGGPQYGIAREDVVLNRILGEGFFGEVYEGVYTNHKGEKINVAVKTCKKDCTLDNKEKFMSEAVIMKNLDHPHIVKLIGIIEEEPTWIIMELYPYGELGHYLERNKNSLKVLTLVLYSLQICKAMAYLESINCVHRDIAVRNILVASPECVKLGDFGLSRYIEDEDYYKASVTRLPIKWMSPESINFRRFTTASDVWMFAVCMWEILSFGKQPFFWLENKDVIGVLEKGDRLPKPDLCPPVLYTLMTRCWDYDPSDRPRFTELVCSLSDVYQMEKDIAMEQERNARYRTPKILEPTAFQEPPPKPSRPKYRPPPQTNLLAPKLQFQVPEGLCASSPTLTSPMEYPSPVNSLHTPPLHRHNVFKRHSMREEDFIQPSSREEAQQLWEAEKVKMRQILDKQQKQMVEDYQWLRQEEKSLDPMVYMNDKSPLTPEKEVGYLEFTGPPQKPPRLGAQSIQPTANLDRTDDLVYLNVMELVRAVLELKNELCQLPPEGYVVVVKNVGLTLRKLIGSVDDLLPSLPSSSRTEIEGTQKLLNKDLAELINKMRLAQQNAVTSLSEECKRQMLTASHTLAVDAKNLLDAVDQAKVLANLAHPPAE
F-actin modifier = modifiers of F-actin cytoskeleton organization, primary screen, imaging, HUVEC, phalloidin staining, high-content imaging; inhibition, % at 2 µM; 0.18% of 91,000 active; HUVEC TNFa F-actin phalloidin imaging;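 active = inhibition above the batch mean plus 3 SD and confirmed as a hit by visual image inspection, cut at about 30% in these data, passing the limit was not always enough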
Fibroblast inh = antiproliferative effect on LL 47 fibroblasts – human, LL 47 cells, CellTiter-Glo luminescence, primary screen. LL 47 human lung fibroblast viability, ATP luminescence; active compounds read low. viability, % at 10 µM. 1.1% of 85,000 active;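 active = viability at or below 50% in the single dose screen; inactive = viability above 50%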;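 also: compound exposure lasted 72 h before the ATP readout; 100% = median luminescence of untreated cell-only wells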
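material = human LL 47 lung fibroblast cells | dosing = compounds added from tenfold dosing solution, 0.1% DMSO final | timing = overnight cell rest, 72 h compound treatment at 37 °C | measured by = CellTiter-Glo luminescence measuring cellular ATP | evaluation = % viability versus median cells-only luminescence | control set = cell-only wells, no compound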
HUVEC prolif 384 = inhibitors of HUVEC proliferation, primary screen, cell-based, 384-well. CellTiter-Glo luminescence, 72 h; active compounds read low. viability, % at 10 µM (by protocol). 1.1% of 86,000 active;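 active = viability at or below 30%; inactive = viability above 30%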;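 also: 100% = median luminescence of DMSO-only cell control wells on each plate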
* = called active by the depositor; . = no result given. Shown are actives, neighbours in structure and some others; about 6% of the full set was active somewhere.

SMILES	Jurkat viability	H69AR growth 86K	PTK2B oligo ant	F-actin modifier	Fibroblast inh	HUVEC prolif 384
c1ccc2c(c1)CCN(c1ncnc3c1[nH]c1ccccc13)C2	.	.	-2.67	.	.	.
COc1ccccc1C1C=C(c2ccccc2)Nc2nnnn21 (centres undefined)	79.6*	10.6*	1.02	-12.9	61.2	68.8
Cc1ccsc1/C=C/c1ccc2ccccc2n1	.	.	0.22	-12.7	.	.
COc1ccc(CN(Cc2cc3ccc(C)cc3[nH]c2=O)Cc2nnnn2C2CCCC2)cc1	-1.1	24.9*	-0.32	.	91.9	67.4
Cc1nn(-c2ccccc2)c(Cl)c1C(=O)N1CCN(c2ncnc3c2cnn3-c2ccccc2)CC1	-1.3	33.9*	-1.84	13.0	54.7	2.7*
C=C(C)COc1ccc(-c2[nH]ncc2Oc2cccc(OC)c2)c(O)c1	-8.6	1.3*	-3.6*	10.7	54.7	5.2*
CN(CCCCCCCCC(=O)/C=N/O)Cc1ccccc1	.	24.2*	0.75	-4.7	95.6	88.5
c1cc2c3c(cccc3c1)NC1(CCCCCC1)N2	-0.3	51.2	-1.28	.	82.8	5.5*
COCC(C)n1c(C)cc(C(=O)COC(=O)CN=C2NS(=O)(=O)c3ccccc32)c1C (centres undefined)	.	.	0.67	.	.	.
COC(=O)c1ccccc1NC(=O)C1CC(=O)N(c2ccc(C)c(C)c2)C1 (centres undefined)	.	32.0*	0.76	3.4	101.7	95.5
O=C(Nc1nc2ccccc2n1CCN1CCOCC1)c1cn(-c2ccccc2)nc1-c1ccccc1	-3.1	19.2*	-1.79	0.0	53.4	63.4
CCOC(=O)N1CCC(NC(=O)c2cc3cc4cc(OC)ccc4nc3o2)CC1	0.8	37.5*	-1.5	23.2	91.0	91.8
COC(=O)c1ccc(Oc2nc(Nc3ccc(C)c(C)c3)nc(N(C)C)n2)cc1	.	71.4	-1.25	2.5	89.1	95.5
COC(=O)c1cc(=O)n(Cc2ccc3c(c2)OCO3)c(=Nc2ccc(F)c(Cl)c2)s1	.	32.6*	.	-8.6	68.7	62.9
C=CCOC(=O)c1[nH]c2c(c1C)C(=O)CC(c1ccco1)C2 (centres undefined)	99.7*	30.0*	.	.	54.9	46.2
COc1cc(C(=O)Nc2sc3c(c2C(=O)NCc2ccco2)CCCC3)cc(OC)c1OC	.	60.4	-2.54	6.3	87.1	68.3
Cn1c(=NC(=O)CCl)sc2ccccc21	.	1.4*	-0.07	-8.1	2.4*	76.3
CCOc1cc(C)c(S(=O)(=O)Nc2ccc3cn[nH]c3c2)cc1C	.	.	-1.69	11.4	.	.
O=C1c2ccccc2C(=O)N1Cc1nn2c(-c3ccc(Cl)cc3)nnc2s1	1.5	90.1	0.13	.	94.3	70.0
COc1cc(C(=O)O/N=C2\CCCc3c2ccc(OC)c3[N+](=O)[O-])cc(OC)c1OC	.	16.9*	0.6	2.7	71.4	57.9
CN(C)c1nc(-c2ccccn2)nnc1-c1ccccc1	.	53.5	0.38	.	13.2*	11.2*
CC1(C)CC(=O)C2=C(C1)N(c1ccccc1)C(=O)C2(O)C(F)(F)F (centres undefined)	.	.	0.34	.	.	.
COc1cccc(/C=C2\C(=O)C(=O)c3ccccc32)c1	.	5.3*	-0.17	3.7	77.3	71.6
Cc1ccc(OCC(=O)N/N=C\c2cn(C)c3ccccc23)c([N+](=O)[O-])c1	.	.	-1.41	3.7	.	.
COc1ccc(Nc2nc(N3CCCC3)c3ccccc3n2)cc1	19.2	35.9*	-2.66	.	19.9*	7.7*
SMILES	Jurkat viability	H69AR growth 86K	PTK2B oligo ant	F-actin modifier	Fibroblast inh	HUVEC prolif 384
CCOc1ccccc1NC(=O)/C=C/C(N)=O	.	1.3*	1.79	15.4	89.6	95.4
N#CC1=C(N)SC(N)=C(C#N)C1CCc1ccccc1	3.9	85.7	-0.29	-17.9	92.8	80.7
C=CCn1c(SCC(=O)c2ccc(Br)cc2)nnc1C(CC(C)C)NC(=O)c1cccs1 (centres undefined)	.	67.2	0.78	-0.1	103.3	101.6
CC(C)Cn1c(=O)c(C(=O)Nc2ccncc2)c(O)c2ccccc21	2.5	9.8*	.	.	64.8	61.5
O=c1n(Cc2ccccc2F)c2ccccc2n1Cc1ccccc1F	.	93.2	-2.38	31.3*	82.7	92.6
OC1CCCN(c2c3c(nc4cc(-c5cccc(Cl)c5)nn24)CCC3)C1 (centres undefined)	.	65.8	-3.24*	6.5	90.9	69.8
C/C(=N\NC(=O)CCCOc1ccc(Cl)cc1C)c1ccc(C)o1	.	.	0.01	.	.	.
Cc1ccc2[nH]c(=O)c(C(c3nnnn3CC3CCCO3)N3CCCc4ccccc43)cc2c1 (centres undefined)	8.3	.	0.46	-15.4	.	.
CCCc1nn(-c2cc(Cl)ccc2OC)c2c1C(=O)CC(C)(C)C2	.	21.8*	.	4.7	80.0	85.2
CCC(=O)NCc1cc(-c2nn(C)c(=O)c3ccccc23)ccc1C	.	66.7	1.25	-2.7	100.8	90.8
c1ccc(C(Cc2nc(-c3ccncc3)no2)c2ccccc2)cc1	57.6*	88.0	-1.05	0.2	92.5	91.0
Cc1cccc(-c2cc3nc4c(c(N5CCCC(O)C5)n3n2)CCC4)c1 (centres undefined)	8.4	55.0	0.81	-10.1	88.3	83.3
Clc1ccc(-n2nnnc2-c2ccccc2)cc1Cl	4.1	98.4	-0.14	.	98.4	92.1
OC1(c2cccc(C(F)(F)F)c2)CCN(c2ncnc3c2[nH]c2ccccc23)CC1	.	19.5*	-0.27	.	81.5	46.0
CCCc1cc(C(=O)OC)c(NC(=O)c2cc(C)on2)s1	.	84.4	-1.37	-3.9	76.2	85.8
CC1CCCCN1CCNC(=O)c1cc2c(=O)n(C)c3ccccc3c2n1C (centres undefined)	-3.1	85.5	.	-4.5	91.2	84.1
CN=C1c2cc3cc(OC)ccc3n2CCN1Cc1ccccc1	.	19.2*	1.69	-11.5	45.9*	57.9
CCOCCCNC(=O)c1ccc(OC)cc1	-5.6	88.7	0.73	-23.6	98.9	92.2
N#Cc1c(-c2ccccc2)ccn(Cc2ccccc2Cl)c1=O	.	.	-1.44	-14.2	.	.
CCc1c(C#N)c(SCCC(=O)Nc2ccc(OC)cc2)nc2c1C(=O)CC(C)(C)C2	.	.	-3.09*	-2.6	.	.
CC(C)CN=c1cc(-c2ccccc2)oc2ccc(Cl)cc12	.	55.0	-0.47	-8.3	78.7	101.0
Cc1ccc(-n2c(SCC(=O)Nc3ccc4c(c3)OCCO4)nnc2-c2ccco2)cc1	-6.6	13.5*	-2.34	6.3	42.6*	56.6
C=CCN=C(NC#N)SCc1ccccc1	.	92.0	-0.34	-8.7	101.8	105.8
O=C(CN1C2=NCCN2c2ccccc21)C12CC3CC(CC(C3)C1)C2	12.3	34.6*	-0.76	9.1	96.0	51.9
CCC1(C)N=C(c2ccc3c(c2)OCO3)CC(c2ccccc2O)N1 (centres undefined)	.	2.1*	-1.18	4.7	53.7	24.9*

Compound activity as filed in PubChem BioAssay.
